SENP1 inh – SENP1 (human) catalytic domain inhibition. AID 624204. hit rate 0.21% among 360,000. recombinant SENP1 catalytic domain, CyPet-SUMO1-YPet FRET cleavage. Q9P0U3. inhibition, % at 10 µM;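 active = inhibition at least 30% at 10 µM, raw YFP signal under a set limit, fluorescence ratio 0.5 to 1.5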;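 also: 0% = enzyme with DMSO and 100% = no enzyme wells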
Target sequence (Q9P0U3 419-644 limits assumed): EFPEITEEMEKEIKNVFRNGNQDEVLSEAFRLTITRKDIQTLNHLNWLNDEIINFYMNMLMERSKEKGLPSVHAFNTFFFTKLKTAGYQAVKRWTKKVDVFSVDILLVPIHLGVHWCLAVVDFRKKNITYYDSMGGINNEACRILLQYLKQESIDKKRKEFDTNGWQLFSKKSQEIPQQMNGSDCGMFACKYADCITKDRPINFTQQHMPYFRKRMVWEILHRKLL
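Controls: no-enzyme wells low, DMSO-plus-enzyme wells high control. Test system: human recombinant His6-tagged SENP1 catalytic domain enzyme. Reagent: SFCypet-SUMO1-SFYpet FRET protein substrate, 25 nM final. Doses: one dose per compound, 10 µM, 0.5% DMSO. Detection: FRET, CFP and YFP emission. Timing: 50 min reaction at room temperature.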
NR3A LBD binder – modulators (binders) of human NR3A ligand-binding domain; NR3A LBD differential scanning fluorimetry, Tm shift; 0% = protein alone, 100% = glycine-bound protein; Tm shift relative to glycine control, % at 25 µM; hit rate 2.5% among 340,000;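 active = melting temperature shift of at least 10% of the positive control shift, at one fixed dose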
FAS TE block – blocks the thioesterase domain of human fatty acid synthase | P49327 | recombinant FAS-TE, OMFH fluorogenic substrate, fluorescence endpoint | inhibition, % at 15 µM | hit rate 0.67% among 360,000 | AID 602261;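 active = compounds whose normalised, plate-corrected inhibition of enzyme fluorescence in the single-dose primary screen is 50% or more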;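 also: 0% = DMSO with enzyme and 100% = substrate without enzyme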
H9c2 protect – modulators protecting cardiomyocytes from myocardial damage; H9c2 cardiomyocytes, H2O2 injury protection, ATPLite, 2 h; protection from H2O2 cell death, % at 20 µM; hit rate 0.63% among 360,000; AID 588492;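 active = compounds giving at least 50% protection of heart cells from peroxide-induced death in the single-dose screen, raw or plate-pattern-corrected value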;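 also: 0% = DMSO wells with peroxide and 100% = DMSO wells without peroxide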
Arrestin-AP2 inh – blocks beta-arrestin peptide binding to AP2 adaptin; hit rate 0.31% among 340,000; inhibition, % at 10 µM; FITC-arrestin peptide / GST-AP2 beads, flow cytometry; AP2 beta2 appendage carries R879A mutation; AID 504490;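 active = inhibition above a set limit, near 3 SD of compounds lacking own fluorescence, cut at about 54% in these data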;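 also: plate controls were DMSO wells for no effect and 5 µM unlabelled arrestin peptide for full effect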
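Material – AP2 appendage R879A on GSH beads · Buffer or medium – PBS with 0.05% Tween 20 and 0.1% BSA · Probe or stimulus – fluorescein-tagged arrestin peptide at 50 nM final · Incubation – compound with beads 12 min RT, then probe 1 h RT · Detection – high-throughput flow cytometry of beads, ex 488, em 535 nm · Evaluation – percent response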
hiPSC survival – increases survival of single human iPS cells | survival enhancement, % at 20 µM | hiPSC single-cell survival, ATPlite luminescence; 100% = ROCK inhibitor wells, 0% = DMSO | hit rate 0.044% among 360,000; in the data active = survival enhancement above about 18%;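 also: cells exposed to compounds for 16 hours before the ATP read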
An asterisk follows results filed as active. An excerpt weighted towards active compounds, which were near 4% of everything screened.

`N#CC1=C(N)Oc2c(O)cc3ccccc3c2C1c1ccsc1` (configuration not stated) gave SENP1 inh -15, NR3A LBD binder 12*, FAS TE block 31, H9c2 protect 58*, Arrestin-AP2 inh -7 and hiPSC survival 0.
Screening COCc1cc(C)nc(SCC[N+](C)(C)CC(=O)c2ccc(Br)cc2)c1C#N returned SENP1 inh 0, NR3A LBD binder -1, FAS TE block 38, H9c2 protect 6, Arrestin-AP2 inh 1 and hiPSC survival -1.
For O=C(Cc1n[nH]c(=O)c2ccccc12)NCc1ccc(Cl)cc1 the results were SENP1 inh 0, NR3A LBD binder 0, FAS TE block -3, H9c2 protect 67*, Arrestin-AP2 inh 1 and hiPSC survival 0.
`Cc1ccc(OCc2nnc(SCCN3CCOCC3)n2C)cc1` gave SENP1 inh 2, NR3A LBD binder 0, FAS TE block -3, H9c2 protect 0, Arrestin-AP2 inh 5 and hiPSC survival 0.
COc1ccc(C(=O)Oc2ccc(/C=N/NC(=O)c3ccccc3OC)cc2[N+](=O)[O-])cc1 was read as SENP1 inh 6, NR3A LBD binder 1, FAS TE block 10, H9c2 protect -3, Arrestin-AP2 inh 4 and hiPSC survival 0.
Screening OC1(C#Cc2c(-c3ccsc3)oc3ccc(N4CCOCC4)cc23)CCCCC1 returned SENP1 inh -7, NR3A LBD binder -13, FAS TE block 29, H9c2 protect 8, Arrestin-AP2 inh -1 and hiPSC survival 4.
`Brc1cccc(C2Nc3cccc4cccc(c34)N2)c1` gave SENP1 inh 8, NR3A LBD binder 2, FAS TE block 26, H9c2 protect 10, Arrestin-AP2 inh 21 and hiPSC survival -1.
`CCCCN1C(=O)C(=O)NC[C@@H]1CC1CCCCC1` gave SENP1 inh 2, FAS TE block -3 and hiPSC survival -1.
For Cc1c(C(=O)N/N=C/c2c(O)ccc3ccccc23)nnn1-c1nonc1N the results were SENP1 inh -14, NR3A LBD binder 4, FAS TE block 5, H9c2 protect 60*, Arrestin-AP2 inh 34 and hiPSC survival 1.
CNC(=S)n1cnc(N)n1 was read as SENP1 inh 3, NR3A LBD binder 12*, FAS TE block -5, H9c2 protect 5, Arrestin-AP2 inh 5 and hiPSC survival -1.
CCOc1ccc(NC(=O)NNC(=O)c2cc3ccccc3cc2O)cc1 was read as SENP1 inh 12, NR3A LBD binder 2, FAS TE block 3, H9c2 protect 12, Arrestin-AP2 inh 31 and hiPSC survival 0.
Screening COc1ccc2cc(C#CC3=CC(=O)C[C@H](c4ccc(F)cc4)C3)ccc2c1 returned SENP1 inh 11, FAS TE block 15, H9c2 protect 0 and hiPSC survival 0.
`COc1ccc(Cc2c(-c3ccc(OC)c(OC)c3)nc3cc(C)c(Br)c(C)n23)c(C)c1` gave SENP1 inh -1, FAS TE block 27 and hiPSC survival 0.
`Cc1cccc(CSc2nc(N)c(C#N)c(-c3cccs3)c2C#N)c1` gave SENP1 inh -9, NR3A LBD binder 13*, FAS TE block 32, H9c2 protect -15, Arrestin-AP2 inh 5 and hiPSC survival -1.
For COc1ccc(C(=O)N2CCCC(c3cc(C(=O)Nc4ccccc4)no3)C2)cc1 (configuration not stated) the results were SENP1 inh 1, FAS TE block -4, H9c2 protect -2 and hiPSC survival -3.
Screening O=C(Nc1ccc(NC(=O)C2CC2)nc1)c1cccs1 returned SENP1 inh 0, NR3A LBD binder -6, FAS TE block -7, H9c2 protect -1, Arrestin-AP2 inh -4 and hiPSC survival 4.

Bioassay records deposited in PubChem BioAssay by several laboratories.
